Experimental data as given in article PMC10234622 (Matrix biology : journal of the International Society for …, 2022).
Blank lines part the entries; values can stand above or below the molecule they belong to.

Key:
[1] = target: FITC-labeled ASPN peptide (FITC-ε-Ahx-Asporin) (mouse); test: MST
[2] = test system: Aspn in 3T3 embryonic fibroblasts; test: Aspn expression and release in 3T3 embryonic fibroblasts, western blot; type: cell-based; settings: TGFβ1 5 ng/ml, 24 h; n = 4
Summary of the method: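 3T3 fibroblasts were grown in DMEM (10 mM glucose, 10% FBS, pH 7.4) and given vehicle or TGFβ1 5 ng/ml for 24 h. Intracellular Aspn came from cell lysates and extracellular Aspn from the collected media. Equal protein (Bradford) was run on 4–12% Bis-Tris gels and transferred to nitrocellulose. Blots were blocked in 5% milk 45 min, probed with anti-ASPN 1:1000 overnight at 4 °C, then peroxidase secondary 2 h RT; n = 4.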

[3] = test system: Aspn in differentiated H9c2 cardiomyocytes; test: Aspn expression and release in H9c2 cardiomyocytes; type: cell-based; settings: TGFβ1 stimulation of cardiomyocytes
[4] = test system: H9c2 cardiomyocytes; test: Seahorse respirometry on differentiated H9c2 cardiomyocytes; type: cell-based; settings: rASPN 1 nM for 24 hrs, vs vehicle, n = 3
Summary of the method: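 H9c2 cells were seeded at 15,000/well and differentiated for 5 days, then given vehicle or rASPN 1 nM for 24 h. Medium was switched to XF base with glucose, pyruvate and glutamine, and cells equilibrated 45 min at 37 °C without CO₂. OCR was recorded at several time points, basally and after sequential oligomycin, FCCP and antimycin A/rotenone. Parameters were calculated from traces; mean with SD, n = 3, unpaired t-test.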

[5] = test system: differentiated H9c2 cardiomyocytes; test: LDH release after hypoxia/reoxygenation; type: cell-based; settings: rASPN 1 nM for 24 hrs prior to hypoxia (2 hrs) and reoxygenation (2 hrs); n = 4
[6] = test system: differentiated H9c2 cardiomyocytes; test: TUNEL staining after hypoxia/reoxygenation; type: cell-based; settings: rASPN treatment; hypoxia-reoxygenation
Summary of the method: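 H9c2 cells were differentiated for 5 days (1% FBS, 1 nM retinoic acid) and given vehicle or rASPN 1 nM for 24 h. Hypoxia 2 h and reoxygenation 2 h followed. Cells were fixed in 2% PFA 15 min RT, permeabilized with 0.1% Triton X-100, TUNEL-labelled with fluorescein and counterstained with DAPI. TUNEL-positive nuclei were counted over many fields of 10–15 cells and expressed as a ratio to DAPI-stained cells; mean with SD.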

[7] = test system: differentiated H9c2 cardiomyocytes; test: MitoSOX staining, ROS after hypoxia-reoxygenation; type: cell-based; settings: rASPN
Summary of the method: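 H9c2 cells were differentiated for 5 days in DMEM with 1% FBS and 1 nM retinoic acid. They were given vehicle or rASPN, then simulated hypoxia-reoxygenation; control cells stayed under normal culture. Cells were stained with MitoSOX red and imaged by fluorescence microscopy. Intensity was expressed relative to control; mean with SD, one-way ANOVA with Tukey's test.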

Kd [1]: 15 nM
Molecule: recombinant mouse TGFβ-1 protein (from UniProt P04202 279-390) (ligand)

Molecule: TGFβ1: Transforming growth factor β1
expression of Aspn (intracellular) [2]: increased expression
release of Aspn into extracellular media [2]: increased release of Aspn
Aspn induction or release in extracellular media [3]: no significant induction or any release in extracellular media

B1: rASPN: Recombinant asporin protein (protein, UniProt Q9BXN1 33-380, looked up)
Asporin: DMEDTDDDDDDDDDDDDDDEDNSLFPTREPRSHFFPFDLFPMCPFGCQCYSRVVHCSDLGLTSVPTNIPFDTRMLDLQNNKIKEIKENDFKGLTSLYGLILNNNKLTKIHPKAFLTTKKLRRLYLSHNQLSEIPLNLPKSLAELRIHENKVKKIQKDTFKGMNALHVLEMSANPLDNNGIEPGAFEGVTVFHIRIAEAKLTSVPKGLPPTLLELHLDYNKISTVELEDFKRYKELQRLGLGNNKITDIENGSLANIPRVREIHLENNKLKKIPSGLPELKYLQIIFLHSNSIARVGVNDFCPTVPKMKKSLYSAISLFNNPVKYWEMQPATFRCVLSRMSVQLGNFGM
maximal respiration ([4]; FCCP as uncoupler): significant increase
spare respiratory capacity ([4]; FCCP as uncoupler): significant increase
ATP production [4]: increased basal OCR and ATP production
basal OCR [4]: increased basal OCR
non-mitochondrial OCR [4]: reducing
cell death (LDH release) [5]: reduced cell death
percent TUNEL positive cells [6]: reduced percent TUNEL positive cells
ROS production (MitoSOX) [7]: significantly reduced
